Compounds with a hit are over-represented: about 4.1% of the library has one in this group of screens.
hERG rescue – shields human hERG channel from block by proarrhythmic agents | activation (rescue from dofetilide block), less the hit threshold, % at 10 µM | hit rate 0.51% among 310,000 | CHO-hERG, FluxOR thallium flux, dofetilide IC70 present;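 active = activation above the mean of controls blocked by dofetilide plus 5 SD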;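 note: thallium influx through hERG after potassium depolarization seen as dye fluorescence rise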
KCNK9 block – human KCNK9 channel inhibition. Q9NPC2. HEK293 KCNK9, FluxOR thallium flux fluorescence; stronger effect = lower value. B-score at 10 µM. hit rate 1.2% among 310,000;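 active = ratio B-score over 3 SD below the library mean, with starting fluorescence within 5 SD of its mean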;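 note: negative B-score means less thallium flux so channel inhibition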
Target sequence (Q9NPC2 whole entry, looked up): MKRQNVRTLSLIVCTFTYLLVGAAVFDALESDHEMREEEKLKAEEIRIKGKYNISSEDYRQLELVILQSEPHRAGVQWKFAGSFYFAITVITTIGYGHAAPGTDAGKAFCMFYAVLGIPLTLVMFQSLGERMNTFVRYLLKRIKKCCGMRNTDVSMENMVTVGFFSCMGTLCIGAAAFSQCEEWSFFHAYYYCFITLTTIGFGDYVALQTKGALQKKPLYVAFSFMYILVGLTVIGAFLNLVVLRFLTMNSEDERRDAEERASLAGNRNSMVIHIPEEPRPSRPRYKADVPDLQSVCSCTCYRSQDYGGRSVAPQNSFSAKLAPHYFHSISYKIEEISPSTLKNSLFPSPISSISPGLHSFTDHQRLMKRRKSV
KCNQ1 act – potentiates or activates the human KCNQ1 potassium channel; hit rate 0.35% among 310,000; AID 2648; B-score at 10 µM; CHO-K1 KCNQ1, thallium flux FluxOR fluorescence; stronger effect = higher value;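 active = fluorescence ratio B-score, a plate-corrected score, at least three library SD, with initial intensity B-score within 5 SD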
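Assay system: stable KCNQ1 CHO-K1 line; medium: assay buffer, equal DMSO in all wells; timing: 90 min dye loading and 20 min compound exposure, both at room temperature; technique: kinetic FluxOR thallium fluorescence, 10-s 1-Hz baseline, 110-s post-stimulus read; read-out basis: B score of baseline-normalized fluorescence ratio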
KCNQ1 block – human KCNQ1 channel inhibition. CHO-K1 KCNQ1, FluxOR thallium flux fluorescence; stronger effect = higher value. B-score at 10 µM. hit rate 1.3% among 310,000;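 active = compounds whose thallium flux B-score, printed positive for inhibition, exceeds three library SD while starting fluorescence stays within three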;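 note: channel opened by potassium depolarization with thallium stimulus after 20 min compound exposure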
Cl transport mod – modulators of human KCC2 chloride dependent transport; B-score of Tl+ flux slope (higher = more flux/activation; lower = inhibition) at 10 µM; KCC2 cells, thallium flux FluoZin-2 fluorescence; hit rate 2.2% among 190,000; Q9H2X9; AID 1456;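 active = thallium flux slope and its plate-corrected score both differing from the plate sample mean at a set confidence after two filtering rounds, in either direction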;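 note: slope of fluorescence scaled to starting intensity during 10 to 20 s after thallium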
KCNK3 block – human KCNK3 channel inhibition, primary screen | O14649 | CHO-KCNK3 thallium flux, FluxOR fluorescence; stronger effect = lower value | B-score at 10 µM | hit rate 0.84% among 340,000 | AID 602410;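 active = B-score under library mean minus 4 SD, starting fluorescence ratio at most library mean plus 5 SD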;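 note: more negative B-score means stronger inhibition of thallium flux through KCNK3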
KCNK9 block conf – human KCNK9 inhibitor confirmation; shares compounds with KCNK9 block; HEK293 KCNK9 cells, FluxOR thallium flux fluorescence; inhibition, % at 10 µM; hit rate 43% among 4,900; AID 492992;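 active = thallium signal inhibited by more than 5 SD of the compound-free buffer control wells, on both duplicate plates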
Kir21 sel – selectivity of KCNK9 modulators against mouse Kir2.1; shares compounds with KCNK9 block; Kir2.1 cells, FluxOR thallium flux fluorescence; inhibition, % at 10 µM; hit rate 4% among 4,900; AID 492993;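 active = thallium signal drop more than 5 SD beyond the mean of the no-compound control wells, seen in both duplicate plates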;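 note: signal is fluorescence rise after thallium addition divided by baseline fluorescence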
KCNK9 uninduced – non-induced cell nonspecific activity of KCNK9 modulators; shares compounds with KCNK9 block; inhibition, % at 10 µM; hit rate 40% among 4,900; non-induced KCNK9-HEK293, FluxOR thallium flux;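 active = thallium signal drop beyond 5 SD of the untreated control mean, on both duplicate plates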
KCNK3 confirm – confirmation of human KCNK3 two-pore domain potassium channel inhibitors; shares compounds with KCNK3 block; CHO-KCNK3 thallium flux, FluxOR fluorescence; 0% buffer, 100% carvedilol maximal block; ratio percent of control, % at 10 µM; hit rate 99% among 2,400; AID 651638;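 active = ratio percent of control, averaged over triplicates, above buffer control mean plus 5 SD, cut at about 64% in these data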;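 note: ratio is the fluorescence rise from min to max over baseline after thallium stimulus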
KCNK3 noninduced – activity in cells without induced KCNK3 expression | shares compounds with KCNK3 block | non-induced KCNK3 parental cells, FluxOR thallium flux; stronger effect = lower value | thallium flux ratio (lower = more inhibition) at 10 µM | hit rate 40% among 2,400;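 active = thallium flux ratio, averaged over three wells, more than 5 SD below the buffer control mean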;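 note: host cells are CHO cells without KCNK3 induction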
A number is an active result; – = inactive; · = no result shown.

SMILES	hERG rescue	KCNK9 block	KCNQ1 act	KCNQ1 block	Cl transport mod	KCNK3 block	KCNK9 block conf	Kir21 sel	KCNK9 uninduced	KCNK3 confirm	KCNK3 noninduced
O=S(=O)(Cc1cc(Sc2ccc(Cl)cc2)nc(-c2ccccc2)n1)c1ccccc1	–	-8.46	–	–	·	–	–	–	32.0%	·	·
Cc1ccc(-n2c(Cc3ccccc3)n[nH]c2=S)c(C)c1	–	–	–	–	–	–	·	·	·	·	·
O=C(O)c1ccc(S(=O)(=O)NCc2cccnc2)cc1	–	–	–	–	·	–	·	·	·	·	·
CCOC(=O)c1sc(NC(=S)NC(=O)c2ccccc2)c(C(=O)OCC)c1C	–	–	–	–	–	–	·	·	·	·	·
CCOC(=O)c1c(CSC(=N)N)n(-c2ccc(C)cc2)c2cc(Br)c(OC(C)=O)cc12	–	-8.7	–	6	–	-12	–	–	–	129	0.15
CN(CC(=O)Nc1cccc(C(F)(F)F)c1)Cc1ccccc1	–	-15	–	–	·	-12	64%	–	41%	106	–
Cc1cccc(C(C)C)c1-n1nnnc1-c1ccccc1	–	-12	–	–	–	-10	53%	–	40%	117	–
CC1Nc2ncnc(N3CCc4ccccc4C3)c2N(Cc2ccc(Cl)cc2)C1=O (stereo not drawn)	–	-11	–	–	·	–	34%	–	30%	·	·
CCC1CN(S(=O)(=O)c2cc(-c3cc(C)no3)ccc2OC)c2cc(C)ccc2O1 (stereo not drawn)	–	-11	–	–	·	-11	36%	–	32%	121	0.15
CCN(C[C@H]1N[C@@](CC)(C(=O)OC)[C@H]2C(=O)N(Cc3ccccc3)C(=O)[C@@H]12)C(=O)NC(C)C	·	·	·	·	·	–	·	·	·	·	·
CCCc1nc(SCC(=O)c2ccc(OC)cc2)c2ccccc2n1	–	-19	–	–	–	-11	78%	–	27%	108	0.16
COC(=O)c1cccc(C(=O)N2CCCC(Nc3ccc(C)c(C)c3)C2)c1 (stereo not drawn)	–	–	–	–	·	–	–	–	–	·	·
COc1ccc(OC)c(S(=O)(=O)N2CCN(c3c(C)cccc3C)CC2)c1	–	-11	–	–	–	–	52%	–	34%	·	·
Cc1ccc(C)c(CN2CCCN(Cc3cc(C)ccc3C)S2(=O)=O)c1	–	-19	–	–	·	-11	76%	–	41%	87	–
COc1ccccc1/C=C/CN1CCCC(CO)(Cc2cccc(Cl)c2)C1 (stereo not drawn)	–	–	–	–	–	–	–	–	–	·	·
CCN(CC(=O)Nc1ccc(NC(C)=O)cc1)C(=O)c1cccc(S(=O)(=O)N2CCCC2)c1	–	–	–	–	·	–	·	·	·	·	·
Cc1cccc(/C=N/n2c(COc3ccccc3)n[nH]c2=S)c1	–	-9	14	–	·	–	–	–	–	·	·
Cc1ccc(S(=O)(=O)N(C)C)cc1NC(=O)CSc1nnnn1-c1ccc(O)cc1	–	-14	–	–	–	-9.8	42%	–	26%	106	–
O=S(=O)(c1ccc(Cl)cc1)N1CCN(CCc2ccncc2)CC1	–	–	–	–	·	–	·	·	·	·	·
Cc1onc(-c2ccccc2Cl)c1-c1nc(-c2ccncc2)no1	–	–	–	–	–	–	·	·	·	·	·
CCn1nnnc1SCC(=O)N1c2ccccc2Sc2ccccc21	–	–	–	–	–	–	–	–	–	·	·
Nc1ccc(C(=O)CC(=O)Nc2ccc(Cl)cc2)cc1	–	–	–	–	·	–	·	·	·	·	·
Cc1ccc(CN2CCCN(Cc3cc(C)ccc3C)S2(=O)=O)cc1	–	-16	–	–	·	-9.8	62%	–	37%	–	–
COc1ccc(-c2cccc(NC(=O)c3cccs3)c2)nn1	–	-9.1	–	–	·	-10	35%	–	–	96	–
O=C(NCC(c1ccco1)N1CCc2ccccc2C1)c1cccc(Br)c1 (stereo not drawn)	–	-12.2	–	–	·	–	–	–	25.5%	·	·
SMILES	hERG rescue	KCNK9 block	KCNQ1 act	KCNQ1 block	Cl transport mod	KCNK3 block	KCNK9 block conf	Kir21 sel	KCNK9 uninduced	KCNK3 confirm	KCNK3 noninduced
CCOC(=O)c1sc(-c2ccccc2)cc1NC(=O)CSc1nnnn1C	–	-11	–	–	–	-12	52%	–	34%	87	–
Fc1ccc2c(c1)Sc1ccc(Cl)cc1CC2N1CCN(CCC2OCCO2)CC1 (stereo not drawn)	–	–	–	–	·	–	–	–	–	·	·
CCc1ccc(-c2cc(C)no2)cc1S(=O)(=O)N1CCOc2ccc(C)cc21	–	-8.9	–	–	·	-11	48%	–	33%	125	0.16
COc1cccc(-c2nn(-c3ccccc3)cc2/C=C\C(=O)c2cccs2)c1	–	-9.5	–	–	·	-12	39%	–	30%	89	–
COc1ccc(NC(=O)/C(C#N)=C/c2ccc(-c3ccc(Cl)c(C(=O)O)c3)o2)cc1	–	–	–	–	·	–	·	·	·	·	·
CN(C)S(=O)(=O)c1cc(NC(=O)C2=COCCO2)ccc1Cl	·	·	·	·	·	–	·	·	·	·	·
CC(C)C(c1nnnn1C(C)(C)C)N1CCN(c2cccc(Cl)c2)CC1 (stereo not drawn)	–	-12	–	–	–	-10	58%	–	36%	126	0.15
O=C(CSc1ccc(Cl)cc1)N1CCN(c2ncc(C(F)(F)F)cc2Cl)CC1	–	–	–	–	·	–	–	–	–	·	·
CCOC(=O)NC(N(O)c1cccc(Cl)c1)C(Cl)(Cl)Cl (stereo not drawn)	–	-13	–	–	–	-12	54%	–	28%	112	–
COc1cccc(CN2CCN(S(=O)(=O)c3ccccc3)CC2)c1OC	–	–	–	–	·	–	·	·	·	·	·
O=C(NCc1ccccc1)C1=C[C@H](c2ccc3c(c2)OCO3)C[C@H](OCc2ccc(CO)cc2)O1	–	–	–	–	·	–	·	·	·	·	·
O=C1CCC(=O)N1Cc1c(Cl)cccc1Cl	–	–	–	–	·	–	·	·	·	·	·
CCc1cc2c(CN(C)Cc3ccccc3F)cc(=O)oc2cc1O	–	-8.5	–	–	·	-15	42%	–	–	114	0.16
